Source: PubChem (several laboratories)
EBV gp42 block: inhibitors of Epstein-Barr virus glycoprotein 42. AID 1085. inhibition, % (tested at 21.74 µM). 220,000 compounds, 0.42% hits. Fluorescence polarization binding assay, mP read-out. Q1HVG2
Target sequence (Q1HVG2 whole entry, looked up): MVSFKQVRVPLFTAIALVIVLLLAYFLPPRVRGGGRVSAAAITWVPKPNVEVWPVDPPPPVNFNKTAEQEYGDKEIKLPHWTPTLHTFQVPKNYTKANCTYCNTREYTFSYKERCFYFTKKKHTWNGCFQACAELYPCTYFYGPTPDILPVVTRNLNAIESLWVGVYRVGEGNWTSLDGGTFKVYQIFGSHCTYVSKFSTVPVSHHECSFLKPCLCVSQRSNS
Runt-SMMHC FRET: Runt domain-CBFb-SMMHC interaction inhibition; 220,000 compounds, 0.74% hits; Q01196+Q13951; AID 1434; Cerulean-Runt/Venus-CBFb-SMMHC FRET ratio 530/480, 1 h; inhibition, % at 20 µM;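 active = mean inhibition across duplicate retests at 20 µM reaching about 50%, limit read from the data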;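 also: inhibitors lower the FRET ratio by blocking Runt binding to CBFb-SMMHC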
RanGTP-Impb inh: disruptors of Ran-importin-beta complex formation – biochemical, FRET, CFP-Ran, YFP-importin-beta, homogeneous, primary screen | cell-free CFP-Ran/YFP-importin-beta FRET ratio | inhibition, % (concentration not given with the values) | 300,000 compounds, 1.1% hits | AID 2216;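 active = more than half of the replicate wells show a fall in the fluorescence ratio signal beyond about 16%, limit read from the data, passing the limit was not always enough; inconclusive = exactly half of the replicate wells pass the set limit; inactive = fewer than half of replicates pass the limit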
MEX-5 binding: C. elegans MEX-5 TCR-2 RNA binding activity. Q9XUB2. MEX-5/FITC-TCR2 RNA binding, fluorescence polarization; hits give low values. activity score (negative = inhibition of binding), % at 10 µM. 300,000 compounds, 0.38% hits. AID 1832;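 active = inhibition past about -25% in most replicates, and total fluorescence under double the plate's negative control median, limit read from the data; inconclusive = replicates evenly split on the limit, or fluorescence at least double controls; inactive = too little inhibition in most replicates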
Target sequence (Q9XUB2 whole entry, looked up): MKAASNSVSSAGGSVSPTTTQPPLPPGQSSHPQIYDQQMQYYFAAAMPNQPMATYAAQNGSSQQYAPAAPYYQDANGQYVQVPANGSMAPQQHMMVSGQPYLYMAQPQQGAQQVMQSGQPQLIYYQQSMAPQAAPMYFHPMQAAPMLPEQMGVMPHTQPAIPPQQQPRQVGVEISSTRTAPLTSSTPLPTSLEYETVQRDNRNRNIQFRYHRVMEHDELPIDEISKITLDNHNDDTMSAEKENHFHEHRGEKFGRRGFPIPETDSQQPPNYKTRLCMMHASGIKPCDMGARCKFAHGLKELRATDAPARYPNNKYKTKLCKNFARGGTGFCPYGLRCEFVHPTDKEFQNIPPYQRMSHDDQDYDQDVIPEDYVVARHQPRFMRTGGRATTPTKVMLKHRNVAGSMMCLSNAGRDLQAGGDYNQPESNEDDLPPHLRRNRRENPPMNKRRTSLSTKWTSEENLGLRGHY
Runt-CBFb FRET: inhibitors of human RUNX1 Runt domain binding to CBFb; 220,000 compounds, 0.46% hits; Cerulean-Runt/Venus-CBFb FRET ratio 530/480, 1 h; inhibition, % at 20 µM;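 active = inhibition over about 50% at 20 µM in the single-dose screen, limit read from the data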
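Assay system: Cerulean-tagged RUNX1 Runt domain (FRET donor) fusion protein / Amount: 100 nM each of Venus-CBFb and Cerulean-Runt domain / Medium: Tris buffer pH 7.5 with salts and BSA / Also added: Venus-CBFb 100 nM / Schedule: 1 h complex formation plus 1 h compound treatment, room temperature / Signal: FRET fluorescence / Read-out: loss of energy transfer signal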
PKD1 kinase inh: PKD1 (human) kinase inhibition; Q15139; inhibition, % (test concentration not listed); PKD1 kinase fluorescence polarization assay; 200,000 compounds, 0.056% hits; AID 797
YIC counter: counter-screen for RanGTP-importin-beta inhibitors: YIC FRET probe. shares compounds with RanGTP-Impb inh. Purified YIC probe, intramolecular FRET ratio YFP/CFP. IC50, µM. 1,000 compounds, 40% hits. AID 435026;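 active = fitted half-maximal inhibitory concentration no more than tenfold above the top dose tested; inconclusive = flat fit with 30 to 70% activity, or poor fit; inactive = half-maximal concentration beyond tenfold above the top dose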
A number is an active result; - = inactive; ? = inconclusive; . = no result given. Most compounds without a hit are left out; they make up all but 2% or so of the library. Rule as the data show it, unless noted: active = inhibition above about 50%; inactive = the rest.

SMILES | EBV gp42 block | Runt-SMMHC FRET | RanGTP-Impb inh | MEX-5 binding | Runt-CBFb FRET | PKD1 kinase inh | YIC counter
C=CCn1c(O)c(N=NC(=S)Nc2ccccc2F)c2cc(S(=O)(=O)N3CCOCC3)ccc21 | - | - | 18 | - | - | - | -
CCN(CC)CCNC(=O)C1(O)c2cc(Br)ccc2NC(=O)N1c1c(F)cccc1F (stereo not drawn) | . | . | - | - | . | . | .
O=C(NNC(=O)c1sccc1-n1cccc1)c1ccccc1 | - | - | - | - | - | - | .
CCOc1ccc(C(=O)NCC(=O)N2CCN(c3ccccc3O)CC2)cc1 | . | . | - | - | . | . | .
Cc1cccc(C)c1OCc1cc(C(=O)NCc2cn(C)nc2C)no1 | . | . | - | - | . | . | .
CCc1c(C)c2cc(Cl)c(O)c(CN(CC)CC)c2oc1=O | - | 65.3 | 25.9 | - | 95.3 | - | 26.5
O=c1cc(CN2CCN(S(=O)(=O)c3ccc4c(c3)OCCO4)CC2)c2ccc(O)cc2o1 | - | 102 | 46 | - | 102 | - | 6.9
CC(=O)N/C(=C\c1ccccc1)C(=O)OCC(=O)Nc1cc(S(=O)(=O)N(C)C)ccc1C | . | . | - | - | . | . | .
CCOc1ccc(NC(=O)CC2SC(=O)N(c3ccccc3)C2=O)cc1 (stereo not drawn) | - | - | - | - | - | - | .
NS(=O)(=O)c1ccc(CCNC(=O)C2CCN(S(=O)(=O)c3ccc(Br)s3)CC2)cc1 | - | - | 24 | - | - | - | -
COc1ccc(OCC(=O)NC2CCCN(Cc3ccc(Cl)cc3)C2)cc1 (stereo not drawn) | . | . | - | - | . | . | .
Cc1cc(C)c(NC(=O)CN2C(=O)CC(C)S(=O)(=O)c3ccccc32)c(C)c1 (stereo not drawn) | . | . | - | - | . | . | .
Cc1cccc(C)c1OCC(=O)OC/C(O)=C(\C#N)c1nc2ccccc2[nH]1 | - | - | 26.0 | - | - | - | -
Cc1cc(NC(=O)c2sc3ccccc3c2O)no1 | . | . | 16.6 | - | . | . | ?
CCOC(=O)CNC(=O)C1CCCN(c2ncccn2)C1 (stereo not drawn) | - | - | 21 | - | - | - | -
Cc1ccccc1Cn1nnc(-c2cccc(C(=O)O)c2)n1 | - | - | 16.4 | - | - | - | -
COc1ccc(CN(Cc2cccnc2)S(=O)(=O)c2ccc(-n3cnnn3)c(OC)c2)cc1 | . | . | - | - | . | . | .
CCOC(=O)c1c(NC(=S)Nc2ccc(C)cc2)sc2c1CCC2 | - | - | - | - | - | - | .
CCN1C(=O)/C(=C2\SC(=S)N(CCCOC)C2=O)c2ccccc21 | - | - | - | - | - | - | .
COCCNC(=S)N1CCCN(c2nc3cc(C)ccc3cc2C#N)CC1 | . | . | 17.6 | - | . | . | 30.6
Cc1cn2c(nc(=O)c3cccnc32)s1 | - | - | - | - | - | - | .
O=C(O)c1ccccc1S(=O)(=O)CC(=O)N1CCCCC1 | . | . | - | - | . | . | .
COC(=O)c1sccc1NC(=O)c1ccc(C)cc1 | . | . | - | - | . | . | .
COc1ccc(-n2c(N)c(C(=O)NCc3ccco3)c3nc4ccccc4nc32)c(OC)c1 | - | 95.3 | 32.6 | - | - | - | 19.4
CCN(C(=O)CSc1nc2ccccc2c(=O)n1Cc1ccc(C)cc1)C1CCS(=O)(=O)C1 (stereo not drawn) | . | . | - | - | . | . | .
SMILES | EBV gp42 block | Runt-SMMHC FRET | RanGTP-Impb inh | MEX-5 binding | Runt-CBFb FRET | PKD1 kinase inh | YIC counter
CCN1CCc2c(sc(NC(=O)c3ccc(C(=O)c4ccccc4)cc3)c2C(N)=O)C1 | . | . | - | - | . | . | .
O=c1[nH]c2c(s1)C(c1ccco1)C1C3CCC(C3)C1S2 (stereo not drawn) | - | - | 24.3 | - | - | - | -
Cc1cc(C(=O)NC2Cc3ccccc3C2)c(C)o1 | - | - | - | - | - | . | .
O=c1oc2c(CN3CCCCCC3)c(O)ccc2cc1-c1nc2ccccc2[nH]1 | . | - | . | . | - | . | .
CC(CC(F)(F)F)N1CCC(n2nccc2NC(=O)CCOc2ccccc2)CC1 (stereo not drawn) | . | . | 27 | - | . | . | -
CC(=O)Nc1nnc(CSCc2ccccc2F)s1 | - | - | - | . | - | . | .
O=C(NCc1ccccc1C(F)(F)F)C1CC(c2ccc(C(F)(F)F)cc2)=NO1 (stereo not drawn) | - | - | 17.1 | - | - | . | -
CCOC(=O)c1ccccc1NC(=O)COC(=O)C(CCSC)NC(=O)COc1ccccc1 (stereo not drawn) | . | . | 24.3 | - | . | . | -
Oc1c(C=Nc2ccccc2)sc2ccccc12 | - | . | 16 | - | . | - | 7.6
Cc1cccc(N2CCN(C(=O)c3cc(COc4ccc(F)c(F)c4)on3)CC2)n1 | . | . | - | - | . | . | .
O=c1cc(N2CCN(Cc3ccccc3)CC2)[nH]c(=O)n1-c1ccc(Br)cc1 | - | - | 31.1 | - | - | - | -
CNS(=O)(=O)c1cc(OC)c(OC)cc1CC(=O)OC | - | - | 21 | - | - | - | -
CCN(C(=O)CSc1nnc(-c2c[nH]c3ccccc23)o1)C1CCS(=O)(=O)C1 (stereo not drawn) | - | - | - | - | . | - | .
CCOC(=O)c1ccc(NC(=O)CSc2nc(C)nc3c2c(=O)n(C)c(=O)n3C)cc1 | - | - | 19 | - | - | - | -
COc1ccccc1NC(=O)C(C)OC(=O)CCNS(=O)(=O)c1ccc(C)c(C)c1 (stereo not drawn) | . | . | - | - | . | . | .
CC(C)(C)C(=O)NC(=S)Nc1ccc(S(=O)(=O)Nc2nccs2)cc1 | - | - | 17.5 | - | - | - | -
Cc1nn(C(=O)c2ccco2)c(C)c1CN1C(=O)c2ccccc2C1=O | - | - | 20 | - | - | - | -
O=C(/C=C/c1ccc[nH]1)c1ccc(F)cc1 | - | - | 28 | - | - | - | 25
COc1ccc(OC)c(Nc2cc3ccccc3c(=O)[nH]2)c1 | . | . | ? | - | . | . | .
COc1ccc(NC(=O)c2ccc3snnc3c2)cc1 | - | - | 96.0 | - | - | - | -
CCN(CC)CCCNC(=S)N(Cc1cccs1)Cc1cc2cc3c(cc2[nH]c1=O)OCCO3 | - | - | 22 | - | - | - | -
COc1ccccc1NC(=O)c1cc2ccccc2nc1C | - | - | 23 | - | - | - | -
Cc1oc2cc(O)ccc2c(=O)c1-c1nncn1-c1ccccc1 | 108.5 | 92.9 | 37.3 | ? | - | - | 14.1
O=C(CSc1nc(=O)n(CCCN2CCOCC2)c2c1CCC2)Nc1cccc(F)c1 | . | . | - | - | . | . | .
COC(=O)c1ccc2nc(NC(=O)C3CC3)sc2c1 | . | . | - | - | . | . | .
CC1CC1c1ccc(/C=C(\C#N)C(=O)Nc2ccc(Cl)cc2)o1 (stereo not drawn) | - | - | 16 | - | - | - | -
CCOCCCNC(=O)C1CCCN(S(=O)(=O)c2ccc(-n3cnnn3)cc2)C1 (stereo not drawn) | . | . | - | - | . | . | .
O=C(O)c1cn(Cc2cccnc2)c(=O)c2ccccc12 | - | - | 18 | - | - | - | -
Cc1ccc(-n2c(=O)c(C#N)cc3c(=O)n4ccccc4nc32)cc1 | - | 59.6 | 44.5 | - | - | - | 0.72
c1ccc(N2CCN(c3nc4cc5c(cc4s3)OCCO5)CC2)cc1 | - | - | - | - | - | - | .
